# Legend:
# [1] = target: 5'-AMP-activated protein kinase catalytic subunit alpha-1 (Homo sapiens) (UniProt Q13131); test: Inhibition of AMPKa1 in human SKCO1 cells at 1 uM after 4 hrs using biotin labeled DLKPENVLLDAHMNAK probe by mass-spectrometric analysis relative to control; assay type: cell-based
# Method in brief: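 Live SK-CO-1 cells were treated 4 h with compound at 1 μM or DMSO, then lysed. Lysates were labeled with a lysine-reactive ATP/ADP-biotin probe and analysed by mass spectrometry. Percent inhibition is the loss of probe-dependent recovery of the kinase peptide relative to DMSO.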
# [2] = target: Epidermal growth factor receptor (Homo sapiens) (UniProt P00533); test: Inhibition of EGFR in human SKCO1 cells at 1 uM after 4 hrs using biotin labeled IPVAIKELR probe by mass-spectrometric analysis relative to control; assay type: cell-based
# [3] = target: T1, Serine/threonine-protein kinase LATS1 (Homo sapiens) (UniProt O95835); test: Inhibition of LATS1 in human SKCO1 cells at 1 uM after 4 hrs using biotin labeled ALYATKTLR probe by mass-spectrometric analysis relative to control; assay type: cell-based
# T1 sequence (whole entry): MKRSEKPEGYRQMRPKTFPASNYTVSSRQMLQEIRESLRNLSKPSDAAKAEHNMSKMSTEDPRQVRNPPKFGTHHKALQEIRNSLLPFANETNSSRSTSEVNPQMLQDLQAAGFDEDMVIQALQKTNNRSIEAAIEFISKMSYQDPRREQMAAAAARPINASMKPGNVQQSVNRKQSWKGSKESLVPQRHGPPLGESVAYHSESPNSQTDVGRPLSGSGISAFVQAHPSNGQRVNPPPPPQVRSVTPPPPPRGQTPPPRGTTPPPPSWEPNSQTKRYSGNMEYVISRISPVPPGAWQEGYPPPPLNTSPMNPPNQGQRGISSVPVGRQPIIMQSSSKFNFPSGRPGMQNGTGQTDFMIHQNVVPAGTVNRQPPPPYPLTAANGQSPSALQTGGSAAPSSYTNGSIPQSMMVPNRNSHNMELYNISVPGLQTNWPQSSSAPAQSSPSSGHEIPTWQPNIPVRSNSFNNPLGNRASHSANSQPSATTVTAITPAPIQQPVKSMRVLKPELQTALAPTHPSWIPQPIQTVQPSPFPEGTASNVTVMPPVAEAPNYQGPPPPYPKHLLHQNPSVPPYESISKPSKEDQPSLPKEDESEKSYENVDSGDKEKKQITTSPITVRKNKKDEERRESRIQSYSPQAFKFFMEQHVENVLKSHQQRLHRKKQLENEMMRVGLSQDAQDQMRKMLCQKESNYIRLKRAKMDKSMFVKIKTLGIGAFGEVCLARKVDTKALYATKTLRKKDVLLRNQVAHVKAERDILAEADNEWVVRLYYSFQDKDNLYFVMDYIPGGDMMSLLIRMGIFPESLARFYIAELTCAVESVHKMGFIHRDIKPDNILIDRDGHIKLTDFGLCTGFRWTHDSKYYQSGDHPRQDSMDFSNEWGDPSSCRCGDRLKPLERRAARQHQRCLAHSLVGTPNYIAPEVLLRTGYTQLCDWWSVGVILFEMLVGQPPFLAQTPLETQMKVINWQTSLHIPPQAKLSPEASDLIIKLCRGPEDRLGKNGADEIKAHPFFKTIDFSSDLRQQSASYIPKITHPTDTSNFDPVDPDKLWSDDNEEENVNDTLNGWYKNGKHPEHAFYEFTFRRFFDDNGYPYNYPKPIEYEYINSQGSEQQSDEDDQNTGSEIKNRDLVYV
# [4] = target: Cyclin-dependent kinase 16 (Homo sapiens) (UniProt Q00536); test: Inhibition of PCTAIRE1 in human SKCO1 cells at 1 uM after 4 hrs using biotin labeled DLKPQNLLINER probe by mass-spectrometric analysis relative to control; assay type: cell-based
# Chain of Cyclin-dependent kinase 16 (Homo sapiens) (Q00536 whole entry): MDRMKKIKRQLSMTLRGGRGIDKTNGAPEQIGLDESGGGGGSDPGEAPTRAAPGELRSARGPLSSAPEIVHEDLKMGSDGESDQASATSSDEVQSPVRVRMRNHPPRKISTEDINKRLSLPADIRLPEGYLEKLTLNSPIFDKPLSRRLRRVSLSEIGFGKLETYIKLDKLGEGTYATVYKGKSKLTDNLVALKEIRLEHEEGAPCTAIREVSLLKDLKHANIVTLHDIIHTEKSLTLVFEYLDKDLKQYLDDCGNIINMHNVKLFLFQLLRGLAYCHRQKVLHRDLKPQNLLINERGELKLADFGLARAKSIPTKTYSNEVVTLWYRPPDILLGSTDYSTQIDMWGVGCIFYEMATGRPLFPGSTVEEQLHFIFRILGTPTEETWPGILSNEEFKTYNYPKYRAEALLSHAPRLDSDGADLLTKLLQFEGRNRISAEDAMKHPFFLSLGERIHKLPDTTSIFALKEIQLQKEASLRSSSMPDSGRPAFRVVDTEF
# Method in brief: (§1)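 Live SK-CO-1 cells exposed to compound at 1 μM or DMSO for 4 h (KiNativ). Lysates then labeled with lysine-reactive ATP/ADP-biotin probe, and probe-labeled kinase peptides quantified by mass spectrometry. Percent inhibition of probe-dependent recovery calculated relative to DMSO-treated cells.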
# [5] = target: Cyclin-dependent kinase 17 (Homo sapiens) (UniProt Q00537); test: Inhibition of PCTAIRE2 in human SKCO1 cells at 1 uM after 4 hrs using biotin labeled SKLTENLVALKEIR probe by mass-spectrometric analysis relative to control; assay type: cell-based; method in brief: as §1
# Chain of Cyclin-dependent kinase 17 (Homo sapiens) (Q00537 whole entry, looked up): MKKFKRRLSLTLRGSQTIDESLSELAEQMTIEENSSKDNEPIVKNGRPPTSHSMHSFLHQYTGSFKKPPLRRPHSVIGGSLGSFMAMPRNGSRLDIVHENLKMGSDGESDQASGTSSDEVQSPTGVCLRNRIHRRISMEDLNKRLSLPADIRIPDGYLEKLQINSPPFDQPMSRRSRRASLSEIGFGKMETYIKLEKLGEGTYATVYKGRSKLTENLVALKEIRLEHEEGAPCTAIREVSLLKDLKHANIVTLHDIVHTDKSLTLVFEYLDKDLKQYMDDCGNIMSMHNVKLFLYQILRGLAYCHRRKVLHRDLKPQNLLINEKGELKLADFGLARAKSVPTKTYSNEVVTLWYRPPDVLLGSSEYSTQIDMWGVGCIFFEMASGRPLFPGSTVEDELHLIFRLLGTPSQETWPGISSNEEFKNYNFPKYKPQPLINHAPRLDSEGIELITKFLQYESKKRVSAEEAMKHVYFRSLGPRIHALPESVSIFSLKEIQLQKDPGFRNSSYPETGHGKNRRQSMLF
# [6] = target: Serine/threonine-protein kinase PLK1 (Homo sapiens) (UniProt P53350); test: Inhibition of PLK1 in human SKCO1 cells at 1 uM after 4 hrs using biotin labeled CFEISDADTKEVFAGKIVPK probe by mass-spectrometric analysis relative to control; assay type: cell-based; method in brief: as §1
# Chain of Serine/threonine-protein kinase PLK1 (Homo sapiens) (P53350 whole entry): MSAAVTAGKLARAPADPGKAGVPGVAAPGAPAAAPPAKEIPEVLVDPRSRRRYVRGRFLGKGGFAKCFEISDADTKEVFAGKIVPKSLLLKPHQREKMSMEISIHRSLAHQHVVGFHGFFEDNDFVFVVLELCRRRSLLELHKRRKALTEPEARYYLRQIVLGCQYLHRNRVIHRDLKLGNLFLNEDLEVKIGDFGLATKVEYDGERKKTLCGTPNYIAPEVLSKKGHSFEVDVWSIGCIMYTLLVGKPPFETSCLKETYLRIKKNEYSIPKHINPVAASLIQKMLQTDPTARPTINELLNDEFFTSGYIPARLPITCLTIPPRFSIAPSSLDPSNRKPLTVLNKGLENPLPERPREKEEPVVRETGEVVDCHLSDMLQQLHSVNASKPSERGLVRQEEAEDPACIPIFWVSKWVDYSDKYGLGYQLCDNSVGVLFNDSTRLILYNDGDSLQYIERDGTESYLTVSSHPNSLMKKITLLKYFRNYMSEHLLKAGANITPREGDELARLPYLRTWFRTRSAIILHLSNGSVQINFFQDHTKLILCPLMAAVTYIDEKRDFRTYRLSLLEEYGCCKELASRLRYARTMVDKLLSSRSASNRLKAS
# [7] = target: T2, EKC/KEOPS complex subunit TP53RK (Homo sapiens) (UniProt Q96S44); test: Inhibition of PRPK in human SKCO1 cells at 1 uM after 4 hrs using biotin labeled FLSGLELVKQGAEAR probe by mass-spectrometric analysis relative to control; assay type: cell-based; method in brief: as §1
# T2 sequence (whole entry): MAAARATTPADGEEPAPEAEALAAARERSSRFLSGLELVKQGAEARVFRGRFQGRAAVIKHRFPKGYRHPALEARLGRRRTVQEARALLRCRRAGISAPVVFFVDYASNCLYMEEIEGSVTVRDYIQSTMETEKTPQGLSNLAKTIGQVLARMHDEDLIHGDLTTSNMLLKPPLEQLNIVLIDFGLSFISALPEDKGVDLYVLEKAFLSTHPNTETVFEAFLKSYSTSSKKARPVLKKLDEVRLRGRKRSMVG
# [8] = target: Mitogen-activated protein kinase kinase kinase 20 (Homo sapiens) (UniProt Q9NYL2); test: Inhibition of ZAK in human SKCO1 cells at 1 uM after 4 hrs using biotin labeled WISQDKEVAVKK probe by mass-spectrometric analysis relative to control; assay type: cell-based; method in brief: as §1
# Chain of Mitogen-activated protein kinase kinase kinase 20 (Homo sapiens) (Q9NYL2 2-800 limits assumed): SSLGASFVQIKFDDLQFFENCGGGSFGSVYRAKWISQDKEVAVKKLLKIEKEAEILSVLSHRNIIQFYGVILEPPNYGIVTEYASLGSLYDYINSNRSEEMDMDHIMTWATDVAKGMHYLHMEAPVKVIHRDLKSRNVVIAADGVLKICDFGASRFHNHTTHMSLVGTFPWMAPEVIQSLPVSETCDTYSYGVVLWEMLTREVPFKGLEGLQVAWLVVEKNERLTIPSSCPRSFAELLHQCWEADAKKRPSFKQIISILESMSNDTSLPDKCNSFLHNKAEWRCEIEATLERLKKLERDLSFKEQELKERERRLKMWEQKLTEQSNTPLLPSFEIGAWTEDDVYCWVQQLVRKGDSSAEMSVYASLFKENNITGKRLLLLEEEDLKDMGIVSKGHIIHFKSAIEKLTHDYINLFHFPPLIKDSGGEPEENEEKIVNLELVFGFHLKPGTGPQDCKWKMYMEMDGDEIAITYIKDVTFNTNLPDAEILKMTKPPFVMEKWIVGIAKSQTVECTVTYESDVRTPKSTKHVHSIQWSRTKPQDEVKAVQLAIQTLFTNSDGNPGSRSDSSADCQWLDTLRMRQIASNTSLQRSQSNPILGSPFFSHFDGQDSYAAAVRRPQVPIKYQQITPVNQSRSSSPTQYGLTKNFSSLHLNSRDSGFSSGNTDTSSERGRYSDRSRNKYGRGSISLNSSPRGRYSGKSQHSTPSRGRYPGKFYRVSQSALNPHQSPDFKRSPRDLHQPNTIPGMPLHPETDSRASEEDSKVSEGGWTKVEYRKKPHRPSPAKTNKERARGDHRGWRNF
# [9] = target: STE20-like serine/threonine-protein kinase SLK (Homo sapiens) (UniProt Q9H2G2); test: Inhibition of SLK in human SKCO1 cells at 1 uM after 4 hrs using biotin labeled DLKAGNILFTLDGDIK probe by mass-spectrometric analysis relative to control
# Chain of STE20-like serine/threonine-protein kinase SLK (Homo sapiens) (Q9H2G2 whole entry, looked up): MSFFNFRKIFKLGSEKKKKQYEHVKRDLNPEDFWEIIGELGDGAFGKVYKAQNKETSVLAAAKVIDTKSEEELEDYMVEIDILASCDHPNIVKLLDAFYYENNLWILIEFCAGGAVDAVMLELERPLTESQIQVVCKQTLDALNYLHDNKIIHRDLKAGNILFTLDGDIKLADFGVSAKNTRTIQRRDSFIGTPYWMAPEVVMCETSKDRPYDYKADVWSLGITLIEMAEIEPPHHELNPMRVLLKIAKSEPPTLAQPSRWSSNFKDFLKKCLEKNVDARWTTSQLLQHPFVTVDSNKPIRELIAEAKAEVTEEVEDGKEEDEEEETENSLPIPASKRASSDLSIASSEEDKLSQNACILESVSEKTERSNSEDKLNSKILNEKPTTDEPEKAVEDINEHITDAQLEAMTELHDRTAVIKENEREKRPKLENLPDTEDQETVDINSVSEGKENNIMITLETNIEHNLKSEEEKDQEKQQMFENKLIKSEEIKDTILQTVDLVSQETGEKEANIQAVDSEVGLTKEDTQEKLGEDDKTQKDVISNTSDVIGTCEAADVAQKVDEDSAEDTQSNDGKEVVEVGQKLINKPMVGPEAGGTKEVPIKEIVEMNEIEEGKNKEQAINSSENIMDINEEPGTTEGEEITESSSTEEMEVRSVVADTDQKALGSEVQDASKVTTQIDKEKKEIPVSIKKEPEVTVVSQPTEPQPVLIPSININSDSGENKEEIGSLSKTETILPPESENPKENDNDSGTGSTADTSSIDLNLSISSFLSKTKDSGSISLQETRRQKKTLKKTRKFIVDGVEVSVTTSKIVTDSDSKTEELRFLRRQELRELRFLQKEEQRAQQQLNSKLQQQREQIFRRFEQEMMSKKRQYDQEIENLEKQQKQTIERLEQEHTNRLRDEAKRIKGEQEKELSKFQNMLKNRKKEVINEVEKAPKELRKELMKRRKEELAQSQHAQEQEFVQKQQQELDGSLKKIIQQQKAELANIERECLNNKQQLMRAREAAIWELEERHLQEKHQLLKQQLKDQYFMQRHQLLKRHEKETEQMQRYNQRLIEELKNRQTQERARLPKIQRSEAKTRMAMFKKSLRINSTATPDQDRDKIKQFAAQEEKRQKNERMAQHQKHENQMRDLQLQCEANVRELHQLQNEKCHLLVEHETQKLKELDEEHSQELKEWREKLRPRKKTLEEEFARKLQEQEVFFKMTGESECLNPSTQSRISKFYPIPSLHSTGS
# [10] = target: Aurora kinase A (Homo sapiens) (UniProt O14965); test: Inhibition of AurA in human SKCO1 cells at 1 uM after 4 hrs using biotin labeled DIKPENLLLGSAGELK probe by mass-spectrometric analysis relative to control
# Chain of Aurora kinase A (Homo sapiens) (O14965 whole entry, looked up): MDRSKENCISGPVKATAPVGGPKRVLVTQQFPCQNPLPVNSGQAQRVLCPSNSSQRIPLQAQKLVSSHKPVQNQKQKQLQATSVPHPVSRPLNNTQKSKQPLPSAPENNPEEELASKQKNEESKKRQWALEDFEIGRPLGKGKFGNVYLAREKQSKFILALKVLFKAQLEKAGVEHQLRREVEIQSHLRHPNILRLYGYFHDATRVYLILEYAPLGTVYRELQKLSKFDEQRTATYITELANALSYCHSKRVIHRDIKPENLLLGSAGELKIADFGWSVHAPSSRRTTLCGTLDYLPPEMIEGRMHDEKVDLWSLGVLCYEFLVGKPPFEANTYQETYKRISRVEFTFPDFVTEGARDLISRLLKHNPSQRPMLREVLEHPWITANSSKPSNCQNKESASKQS
# Chain of 5'-AMP-activated protein kinase catalytic subunit alpha-1 (Homo sapiens) (Q13131 whole entry, looked up): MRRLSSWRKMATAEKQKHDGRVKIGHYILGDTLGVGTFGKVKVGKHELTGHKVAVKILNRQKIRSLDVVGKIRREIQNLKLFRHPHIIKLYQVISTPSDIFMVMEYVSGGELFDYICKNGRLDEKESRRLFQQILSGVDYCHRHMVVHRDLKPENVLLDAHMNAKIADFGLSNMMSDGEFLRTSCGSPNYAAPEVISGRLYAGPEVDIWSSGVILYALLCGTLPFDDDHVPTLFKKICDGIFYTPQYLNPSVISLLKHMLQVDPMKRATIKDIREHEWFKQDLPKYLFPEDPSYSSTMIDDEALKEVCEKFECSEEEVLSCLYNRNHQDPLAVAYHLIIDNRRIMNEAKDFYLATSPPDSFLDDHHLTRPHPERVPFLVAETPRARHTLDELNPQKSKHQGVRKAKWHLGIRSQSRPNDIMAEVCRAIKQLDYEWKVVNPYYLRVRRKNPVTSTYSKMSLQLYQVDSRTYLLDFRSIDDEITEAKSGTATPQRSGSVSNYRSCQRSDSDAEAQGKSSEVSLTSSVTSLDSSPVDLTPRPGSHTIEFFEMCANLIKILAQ
SMILES,inhibition [1],inhibition [2],inhibition [3],inhibition [4],inhibition [5],inhibition [6],inhibition [7],inhibition [8],inhibition [9],inhibition [10]
C=CC(=O)Nc1ccccc1Oc1nc(Nc2cnn(CCOC)c2)ncc1Cl,0.2%,17.1%,5.3%,-5.9%,21.9%,59.9%,46.6%,-9.2%,61.2%,48.4%
C=CC(=O)Nc1ccccc1Nc1nc(Nc2ccc(N3CCN(C)CC3)cc2)ncc1Cl,76%,46.2%,17.5%,-3.2%,3.7%,54.6%,42.1%,26%,76.3%,89.1%
COc1cc(O)c2c(c1)/C=C/C[C@H](O)[C@H](O)C(=O)/C=C\C[C@H](C)OC2=O,33.6%,6.2%,9.9%,-6.3%,21.2%,61.5%,46.7%,87.5%,66%,56.3%
